Measurements from ChEMBL document CHEMBL1128473, “[(Biaryloxy)alkyl]isoxazoles: picornavirus inhibitors” (J Med Chem, 1995).
≈ marks a conversion by molar mass, not a printed value.

Experiments:
Type in all cases: functional
Human rhinovirus sp. [1] = assay: Minimum inhibitory concentration on HRV serotype 15
Human rhinovirus sp. [2] = assay: Minimum inhibitory concentration on HRV serotype 16
Human rhinovirus sp. [3] = assay: Minimum inhibitory concentration on HRV serotype 19
Human rhinovirus sp. [4] = assay: Minimum inhibitory concentration on HRV serotype 64
Human rhinovirus sp. [5] = assay: Minimum inhibitory concentration on HRV serotype 66
Human rhinovirus sp. [6] = assay: Minimum inhibitory concentration on HRV serotype 67
Human rhinovirus sp. [7] = assay: Minimum inhibitory concentration on HRV serotype 68
Human rhinovirus sp. [8] = assay: Minimum inhibitory concentration on HRV serotype 71
Human rhinovirus sp. [9] = assay: Minimum inhibitory concentration on HRV serotype 73
Human rhinovirus sp. [10] = assay: Minimum inhibitory concentration on HRV serotype 75
Human rhinovirus sp. [11] = assay: Minimum inhibitory concentration on HRV serotype 76
Method in brief: (§1)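 Tested in a tissue culture infectious dose (TCID50) assay with 72 h compound exposure. Activity is read as the concentration that holds virus to 50% of the titer of untreated controls.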

Human rhinovirus sp. [12] = assay: Minimum inhibitory concentration on HRV serotype 78; method in brief: as §1
Human rhinovirus sp. [13] = assay: Minimum inhibitory concentration on HRV serotype 79; method in brief: as §1
Human rhinovirus sp. [14] = assay: Minimum inhibitory concentration on HRV serotype 80; method in brief: as §1
Human rhinovirus sp. [15] = assay: Minimum inhibitory concentration on HRV serotype 81; method in brief: as §1
Human rhinovirus sp. [16] = assay: Minimum inhibitory concentration on HRV serotype 82; method in brief: as §1
Human rhinovirus sp. [17] = assay: Minimum inhibitory concentration on HRV serotype 83; method in brief: as §1
Human rhinovirus sp. [18] = assay: Minimum inhibitory concentration on HRV serotype 84; method in brief: as §1
Human rhinovirus sp. [19] = assay: Minimum inhibitory concentration on HRV serotype 85; method in brief: as §1
Human rhinovirus sp. [20] = assay: Concentration inhibiting 50% of the serotypes tested to 50% of the viral concentration of untreated controls following 72 hr of exposure
Method in brief: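 Tissue culture infectious dose (TCID50) assay against a panel of 10 human rhinovirus serotypes. For each serotype, the viral concentration was compared with untreated controls after 72 h of compound exposure. MIC50 is the compound concentration at which half of the serotypes tested are reduced to 50% of the untreated-control viral concentration.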

Human rhinovirus sp. [21] = assay: Minimum inhibitory concentration on HRV serotype 88; method in brief: as §1
Human rhinovirus sp. [22] = assay: Minimum inhibitory concentration on HRV serotype 89; method in brief: as §1
Human rhinovirus sp. [23] = assay: Minimum inhibitory concentration on HRV serotype 9; method in brief: as §1
Human rhinovirus sp. [24] = assay: Minimum inhibitory concentration on HRV serotype 90; method in brief: as §1
Human rhinovirus sp. [25] = assay: Minimum inhibitory concentration on HRV serotype 92; method in brief: as §1
Human rhinovirus sp. [26] = assay: Minimum inhibitory concentration on HRV serotype 96; method in brief: as §1
Human rhinovirus sp. [27] = assay: Minimum inhibitory concentration on HRV serotype T39; method in brief: as §1
Human rhinovirus sp. [28] = assay: Minimum inhibitory concentration on HRV serotype 100
Human rhinovirus sp. [29] = assay: Minimum inhibitory concentration on HRV serotype 36
Human rhinovirus sp. [30] = assay: Minimum inhibitory concentration on HRV serotype 38
Human rhinovirus sp. [31] = assay: Minimum inhibitory concentration on HRV serotype 39
Human rhinovirus sp. [32] = assay: Minimum inhibitory concentration on HRV serotype 40
Human rhinovirus sp. [33] = assay: Minimum inhibitory concentration on HRV serotype 43
Human rhinovirus sp. [34] = assay: Minimum inhibitory concentration on HRV serotype 44
Human rhinovirus sp. [35] = assay: Minimum inhibitory concentration on HRV serotype 46
Human rhinovirus sp. [36] = assay: Minimum inhibitory concentration on HRV serotype 47
Human rhinovirus sp. [37] = assay: Minimum inhibitory concentration on HRV serotype 49
Human rhinovirus sp. [38] = assay: Minimum inhibitory concentration on HRV serotype 50
Human rhinovirus sp. [39] = assay: Minimum inhibitory concentration on HRV serotype 51
Human rhinovirus sp. [40] = assay: Minimum inhibitory concentration on HRV serotype 55
Human rhinovirus sp. [41] = assay: Minimum inhibitory concentration on HRV serotype 56
Human rhinovirus sp. [42] = assay: Minimum inhibitory concentration on HRV serotype 57
Human rhinovirus sp. [43] = assay: Minimum inhibitory concentration on HRV serotype 58
Human rhinovirus sp. [44] = assay: Minimum inhibitory concentration on HRV serotype 61
Human rhinovirus sp. [45] = assay: Minimum inhibitory concentration on HRV serotype 62
Human rhinovirus sp. [46] = assay: Minimum inhibitory concentration on HRV serotype 63
Human rhinovirus sp. [47] = assay: Minimum inhibitory concentration on HRV serotype 20
Human rhinovirus sp. [48] = assay: Minimum inhibitory concentration on HRV serotype 21
Human rhinovirus sp. [49] = assay: Minimum inhibitory concentration on HRV serotype 22
Human rhinovirus sp. [50] = assay: Minimum inhibitory concentration on HRV serotype 24
Human rhinovirus sp. [51] = assay: Minimum inhibitory concentration on HRV serotype 25
Human rhinovirus sp. [52] = assay: Minimum inhibitory concentration on HRV serotype 28
Human rhinovirus sp. [53] = assay: Minimum inhibitory concentration on HRV serotype 29
Human rhinovirus sp. [54] = assay: Minimum inhibitory concentration on HRV serotype 30
Human rhinovirus sp. [55] = assay: Minimum inhibitory concentration on HRV serotype 32
Human rhinovirus sp. [56] = assay: Minimum inhibitory concentration on HRV serotype 33
Human rhinovirus sp. [57] = assay: Minimum inhibitory concentration on HRV serotype 34
Human rhinovirus sp. [58] = assay: Minimum inhibitory concentration on HRV serotype 1A
Human rhinovirus sp. [59] = assay: Minimum inhibitory concentration on HRV serotype 1B
Human rhinovirus sp. [60] = assay: Minimum inhibitory concentration on HRV serotype 2
Human rhinovirus sp. [61] = assay: Minimum inhibitory concentration on HRV serotype 11
Human rhinovirus sp. [62] = assay: Minimum inhibitory concentration on HRV serotype 35
Human rhinovirus sp. [63] = assay: Minimum inhibitory concentration on HRV serotype 7
Human rhinovirus sp. [64] = assay: Minimum inhibitory concentration on HRV serotype 23
Human rhinovirus sp. [65] = assay: Minimum inhibitory concentration on HRV serotype 53

Cc1cc(CCCCCOc2c(Cl)cc(C3=NCCO3)cc2Cl)on1 [WIN-54954]
MIC (Human rhinovirus sp. [1]): 0.49 µg/mL (≈ 1.28 µM)
MIC (Human rhinovirus sp. [2]): 0.639 µg/mL (≈ 1.67 µM)
MIC (Human rhinovirus sp. [3]): 0.178 µg/mL (≈ 0.464 µM)
MIC (Human rhinovirus sp. [4]): 0.497 µg/mL (≈ 1.3 µM)
MIC (Human rhinovirus sp. [5]): 0.069 µg/mL (≈ 0.18 µM)
MIC (Human rhinovirus sp. [6]): 0.169 µg/mL (≈ 0.441 µM)
MIC (Human rhinovirus sp. [7]): 0.032 µg/mL (≈ 0.0835 µM)
MIC (Human rhinovirus sp. [8]): 0.018 µg/mL (≈ 0.047 µM)
MIC (Human rhinovirus sp. [9]): 0.242 µg/mL (≈ 0.631 µM)
MIC (Human rhinovirus sp. [10]): 0.157 µg/mL (≈ 0.41 µM)
MIC (Human rhinovirus sp. [11]): 0.102 µg/mL (≈ 0.266 µM)
MIC (Human rhinovirus sp. [12]): 0.081 µg/mL (≈ 0.211 µM)
MIC (Human rhinovirus sp. [13]): 0.028 µg/mL (≈ 0.0731 µM)
MIC (Human rhinovirus sp. [14]): 0.124 µg/mL (≈ 0.324 µM)
MIC (Human rhinovirus sp. [15]): 0.416 µg/mL (≈ 1.09 µM)
MIC (Human rhinovirus sp. [16]): 0.245 µg/mL (≈ 0.639 µM)
MIC (Human rhinovirus sp. [17]): 0.018 µg/mL (≈ 0.047 µM)
MIC (Human rhinovirus sp. [18]): > 3 µg/mL
MIC (Human rhinovirus sp. [19]): 0.043 µg/mL (≈ 0.112 µM)
MIC50 (Human rhinovirus sp. [20]): 0.78 µM (≈ 0.299 µg/mL)
MIC (Human rhinovirus sp. [21]): 0.084 µg/mL (≈ 0.219 µM)
MIC (Human rhinovirus sp. [22]): 0.034 µg/mL (≈ 0.0887 µM)
MIC (Human rhinovirus sp. [23]): 0.187 µg/mL (≈ 0.488 µM)
MIC (Human rhinovirus sp. [24]): 0.191 µg/mL (≈ 0.498 µM)
MIC (Human rhinovirus sp. [25]): 2 ng/mL (≈ 0.00522 µM)
MIC (Human rhinovirus sp. [26]): 0.091 µg/mL (≈ 0.237 µM)
MIC (Human rhinovirus sp. [27]): 0.299 µg/mL (≈ 0.78 µM)
MIC (Human rhinovirus sp. [28]): 0.025 µg/mL (≈ 0.0652 µM)
MIC (Human rhinovirus sp. [29]): 0.073 µg/mL (≈ 0.19 µM)
MIC (Human rhinovirus sp. [30]): 0.078 µg/mL (≈ 0.204 µM)
MIC (Human rhinovirus sp. [31]): 0.347 µg/mL (≈ 0.905 µM)
MIC (Human rhinovirus sp. [32]): 0.053 µg/mL (≈ 0.138 µM)
MIC (Human rhinovirus sp. [33]): 0.283 µg/mL (≈ 0.738 µM)
MIC (Human rhinovirus sp. [34]): 0.119 µg/mL (≈ 0.31 µM)
MIC (Human rhinovirus sp. [35]): 0.143 µg/mL (≈ 0.373 µM)
MIC (Human rhinovirus sp. [36]): 0.015 µg/mL (≈ 0.0391 µM)
MIC (Human rhinovirus sp. [37]): 0.16 µg/mL (≈ 0.417 µM)
MIC (Human rhinovirus sp. [38]): 0.47 µg/mL (≈ 1.23 µM)
MIC (Human rhinovirus sp. [39]): 0.033 µg/mL (≈ 0.0861 µM)
MIC (Human rhinovirus sp. [40]): 0.02 µg/mL (≈ 0.0522 µM)
MIC (Human rhinovirus sp. [41]): 0.099 µg/mL (≈ 0.258 µM)
MIC (Human rhinovirus sp. [42]): 0.156 µg/mL (≈ 0.407 µM)
MIC (Human rhinovirus sp. [43]): 0.028 µg/mL (≈ 0.0731 µM)
MIC (Human rhinovirus sp. [44]): 0.127 µg/mL (≈ 0.331 µM)
MIC (Human rhinovirus sp. [45]): 0.115 µg/mL (≈ 0.3 µM)
MIC (Human rhinovirus sp. [46]): 0.101 µg/mL (≈ 0.264 µM)
MIC (Human rhinovirus sp. [47]): 0.037 µg/mL (≈ 0.0965 µM)
MIC (Human rhinovirus sp. [48]): 0.031 µg/mL (≈ 0.0809 µM)
MIC (Human rhinovirus sp. [49]): 0.027 µg/mL (≈ 0.0704 µM)
MIC (Human rhinovirus sp. [50]): 0.175 µg/mL (≈ 0.457 µM)
MIC (Human rhinovirus sp. [51]): 0.072 µg/mL (≈ 0.188 µM)
MIC (Human rhinovirus sp. [52]): 0.116 µg/mL (≈ 0.303 µM)
MIC (Human rhinovirus sp. [53]): 0.295 µg/mL (≈ 0.77 µM)
MIC (Human rhinovirus sp. [54]): 0.156 µg/mL (≈ 0.407 µM)
MIC (Human rhinovirus sp. [55]): 0.269 µg/mL (≈ 0.702 µM)
MIC (Human rhinovirus sp. [56]): 0.107 µg/mL (≈ 0.279 µM)
MIC (Human rhinovirus sp. [57]): 0.072 µg/mL (≈ 0.188 µM)
MIC (Human rhinovirus sp. [58]): 0.419 µg/mL (≈ 1.09 µM)
MIC (Human rhinovirus sp. [59]): 0.105 µg/mL (≈ 0.274 µM)
MIC (Human rhinovirus sp. [60]): 0.058 µg/mL (≈ 0.151 µM)
MIC (Human rhinovirus sp. [61]): 0.102 µg/mL (≈ 0.266 µM)
MIC (Human rhinovirus sp. [62]): 0.036 µg/mL (≈ 0.0939 µM)
MIC (Human rhinovirus sp. [63]): 0.035 µg/mL (≈ 0.0913 µM)
MIC (Human rhinovirus sp. [64]): 0.451 µg/mL (≈ 1.18 µM)
MIC (Human rhinovirus sp. [65]): 0.355 µg/mL (≈ 0.926 µM)
